Data: ChEMBL document CHEMBL4342473, “Lead Optimization of Benzoxazolone Carboxamides as Orally Bioavailable and CNS Penetrant Acid Ceramidase Inhibitors” (J Med Chem, 2020)
The source made the active and inactive calls. No cut-off for these calls is given here.

Tests used:
[1] = molecular target: T1, Acid ceramidase (Homo sapiens) (UniProt Q13510); test: Inhibition of acid ceramidase in human SH-SY5Y cells using N-lauroyl ceramide as substrate measured after 3 hrs by LC/MS analysis; assay type: cell-based
T1 sequence (whole entry): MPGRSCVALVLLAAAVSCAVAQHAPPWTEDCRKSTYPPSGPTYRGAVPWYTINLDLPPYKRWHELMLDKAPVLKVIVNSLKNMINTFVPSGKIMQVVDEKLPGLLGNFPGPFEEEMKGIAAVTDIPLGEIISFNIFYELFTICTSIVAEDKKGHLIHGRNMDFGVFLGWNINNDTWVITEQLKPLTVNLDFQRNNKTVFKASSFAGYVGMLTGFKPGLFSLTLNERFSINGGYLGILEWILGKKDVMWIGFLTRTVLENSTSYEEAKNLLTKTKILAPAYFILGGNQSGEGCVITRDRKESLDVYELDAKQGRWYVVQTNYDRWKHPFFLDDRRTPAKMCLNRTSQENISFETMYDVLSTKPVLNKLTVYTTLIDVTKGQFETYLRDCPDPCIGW
How it was run: (§1)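 SH-SY5Y neuroblastoma cells exposed 3 h to 1, 2.5, 5 and 10 μM; AC activity by LC/MS-based assay; ceramide species, sphingosine, SM and HexCer (d18:1/16:0) quantified by LC/MS; means ± S.E.M. of at least six determinations, experiment repeated twice.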

[2] = molecular target: T1, Acid ceramidase (Homo sapiens); test: Inhibition of acid ceramidase in human SH-SY5Y cells assessed as increase in intracellular accumulation of Cer (d18:1/16:0) at 10 uM measured up to 6 hrs by LC/MS analysis; assay type: cell-based
How it was run: (§2)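 Human neuroblastoma SH-SY5Y cells incubated with compound at 10 μM for 30 min, 1 h, 3 h and 6 h; AC activity by LC/MS-based activity assay; Cer (d18:0/16:0), Cer (d18:1/16:0), sphingosine, SM (d18:1/16:0) and HexCer (d18:1/16:0) quantified by LC/MS.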

[3] = Unbound plasma concentration in C57BL/6J/129SvEV mouse model of Gaucher's disease at 30 mg/kg, ip administered once daily for 14 days measured 1 hr post last dose; assay type: ADME, organism-based; conditions: in vivo
How it was run: (§3)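 4L;C* mice dosed i.p. once daily for 14 days, killed 1 h after last dose (day 14); plasma and brain drug levels measured; unbound concentrations from plasma and brain unbound fractions (mean of two technical replicates); N = 4–8, mixed sexes.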

[4] = test system: Mus musculus; test: Neuroprotective activity in ip dosed Twitcher mouse model of Krabbe's disease assessed as reduction in GalSph (d18:1) level in brain administered once daily for 20 days measured 1 hr post-last dose by MS analysis; assay type: functional, organism-based
How it was run: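 Twitcher mice dosed i.p. at 30 or 90 mg kg–1 once daily for 20 days from postnatal day 10; sacrificed 1 h after last dose; brain GalSph (d18:1) measured; N = 3 males + 3 females per group.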

[5] = molecular target: T1, Acid ceramidase (Homo sapiens); test: Inhibition of acid ceramidase in human SH-SY5Y cells assessed as change in intracellular accumulation of SM (d18:1/16:0) at 10 uM measured up to 6 hrs by LC/MS analysis; assay type: cell-based; how it was run: as §2
[6] = molecular target: T1, Acid ceramidase (Homo sapiens); test: Inhibition of acid ceramidase in human SH-SY5Y cells assessed as increase in intracellular accumulation of Cer (d18:0/16:0) at 10 uM measured up to 6 hrs by LC/MS analysis; assay type: cell-based; how it was run: as §2
[7] = Unbound plasma concentration in C57BL/6J/129SvEV mouse model of Gaucher's disease at 90 mg/kg, ip administered once daily for 14 days measured 1 hr post last dose; assay type: ADME, organism-based; conditions: in vivo; how it was run: as §3
[8] = molecular target: T1, Acid ceramidase (Homo sapiens); test: Inhibition of acid ceramidase in human SH-SY5Y cells assessed as increase in intracellular accumulation of Cer (d18:0/16:0) measured after 3 hrs by LC/MS analysis; assay type: cell-based; how it was run: as §1
[9] = molecular target: T2, Sphingomyelin phosphodiesterase (Homo sapiens) (UniProt P17405); test: Inhibition of human full length ASM at 1 to 10 uM using HMU-PC as fluorogenic substrate incubated for 45 mins by fluorescence based assay
T2 sequence (whole entry): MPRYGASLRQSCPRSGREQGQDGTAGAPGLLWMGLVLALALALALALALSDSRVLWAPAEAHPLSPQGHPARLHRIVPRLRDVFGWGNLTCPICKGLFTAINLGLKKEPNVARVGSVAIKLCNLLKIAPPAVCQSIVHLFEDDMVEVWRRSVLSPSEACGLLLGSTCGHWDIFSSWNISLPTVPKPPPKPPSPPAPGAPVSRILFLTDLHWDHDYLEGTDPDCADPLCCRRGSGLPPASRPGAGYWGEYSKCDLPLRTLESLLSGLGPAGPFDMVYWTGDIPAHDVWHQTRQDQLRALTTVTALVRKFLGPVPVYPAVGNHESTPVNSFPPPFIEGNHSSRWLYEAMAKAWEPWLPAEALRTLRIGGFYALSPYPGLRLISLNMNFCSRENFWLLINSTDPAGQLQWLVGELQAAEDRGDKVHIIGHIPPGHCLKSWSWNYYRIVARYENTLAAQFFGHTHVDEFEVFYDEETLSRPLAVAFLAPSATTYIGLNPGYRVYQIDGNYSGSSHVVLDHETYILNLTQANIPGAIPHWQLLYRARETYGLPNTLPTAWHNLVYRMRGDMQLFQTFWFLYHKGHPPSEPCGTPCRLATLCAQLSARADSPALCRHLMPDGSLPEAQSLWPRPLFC

[10] = molecular target: T1, Acid ceramidase (Homo sapiens); test: Inhibition of acid ceramidase in human SH-SY5Y cells assessed as increase in intracellular accumulation of Cer (d18:1/16:0) measured after 3 hrs by LC/MS analysis; assay type: cell-based; how it was run: as §1
[11] = Unbound plasma concentration in twitcher mouse model of Krabbe's disease at 90 mg/kg, ip administered once daily for 20 days measured 1 hr post-last dose; assay type: ADME, organism-based; conditions: in vivo
How it was run: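 Twitcher mice dosed i.p. once daily for 20 days, sacrificed 1 h after last dose (day 20); drug measured in plasma and brain; unbound levels from unbound fractions (mean of two technical replicates); N = 3 males + 3 females per group.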

[12] = Unbound drug level in brain of C57BL/6J/129SvEV mouse model of Gaucher's disease at 30 mg/kg, ip administered once daily for 14 days measured 1 hr post-last dose; assay type: ADME, organism-based; conditions: in vivo; how it was run: as §3
[13] = test system: Mus musculus; test: Neuroprotective activity in ip dosed C57BL/6J/129SvEV mouse model of Gaucher's disease assessed as reduction in GluSph (d18:1) level in brain administered once daily for 14 days measured 1 hr post-last dose by MS analysis; assay type: functional, organism-based
How it was run: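 4L;C* mice (neuropathic Gaucher model) given 30 or 90 mg kg–1 i.p. once daily for 14 days from postnatal day 5; killed 1 h after last dose; brain GluSph (d18:1) measured; N = 4–8 per group, mixed sexes.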

[14] = Ratio of unbound drug level in brain of C57BL/6J/129SvEV mouse model of Gaucher's disease at 30 mg/kg, ip administered once daily for 14 days measured 1 hr post-last dose to EC50 for inhibition of acid ceramidase in Krabbe's disease patient-derived primary fibroblasts; assay type: organism-based; conditions: in vivo
How it was run: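 Gaucher-model 4L;C* mice (N = 4–8, mixed sexes) got 30 or 90 mg kg–1 i.p. once daily for 14 days from postnatal day 5 and were sacrificed 1 h after the day-14 dose. Compound levels were measured in plasma and brain, and unbound brain level came from brain fraction unbound (two technical replicates). The reference EC50 was from Krabbe patient primary fibroblasts incubated 2 h across concentrations (two independent experiments, duplicates).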

With CC(C)CNC(=O)n1c(=O)oc2cc(C3CCN(C)CC3)ccc21 the inhibition [1] was “Dose-dependent effect”, the inhibition [2] was “Active” and the “Cp(f)” value [3] was 420 nM. The Activity [4] was “Dose-dependent effect”, the inhibition [5] was “inactive” and the inhibition [6] was “Active”. The “Cp(f)” value [7] was 2320 nM, the inhibition [8] was “Dose-dependent effect” and the inhibition [9] was “inactive”. The inhibition [10] was “Dose-dependent effect”, the “Cp(f)” value [11] was 520 nM and the “Drug uptake(free)” value [12] was 0.77 µM. The Activity [13] was “Dose-dependent effect” and the Ratio [14] was 1.9.
